Measured values from ChEMBL document CHEMBL1926564, “Design, synthesis and biological activity of original pyrazolo-pyrido-diazepine, -pyrazine and -oxazine dione derivatives as novel dual Nox4/Nox1 inhibitors” (Bioorg Med Chem, 2011).

Key:
Cytochrome P450 2D6 = Cytochrome P450 2D6 (Homo sapiens, UniProt P10635); experiment: Inhibition of human recombinant CYP2D6 by mass spectrophotometry; format: ADME
Outline: (§1)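 Compound 0.1–25 µM (0.3% DMSO) incubated with microsomes, NADPH and isoform-specific probe substrate. CYP2C19, 2C9, 2D6, 3A4 metabolites measured by mass spectrometry; CYP1A2 by fluorescent metabolite. IC50 from reduced metabolite formation versus vehicle.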

[1] = biological target: Xanthine dehydrogenase/oxidase (Homo sapiens, UniProt P47989); experiment: Inhibition of xanthine oxidase assessed as inhibition of ROS production after 20 mins by cell-free amplex red assay
Outline: (§2)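 Membranes from tetracycline-induced (24 h) Nox-expressing cells or human PMN (Nox2), sucrose-gradient purified; or xanthine oxidase. Incubated in PBS with Amplex Red, HRP and cofactors; NADPH (Nox) or xanthine starts ROS. Compound 1 nM–100 µM, 20 min at 37 °C, plate-reader. Background without membranes or agonist. Ki by Cheng-Prusoff; mean of ≥3 experiments in triplicate.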

[2] = Clearance in human liver microsomes assessed per mg of protein at 0.5 uM; format: ADME, Microsome; conditions: read-out: CLH
Outline: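 Pooled rat (male Sprague Dawley) or human (mixed-sex) liver microsomes at 0.5 mg/mL final, 0.1 M phosphate pH 7.4, compound 0.5 µM final, 0.25% DMSO, 37 °C; 1 mM NADPH starts reaction. Sampled 0–45 min, methanol quench with internal standard, LC/MS-MS; intrinsic clearance from compound loss.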

[3] = Volume of distribution at steady state in Sprague-Dawley rat at 5 mg/kg, iv; format: ADME, organism-based; parameters: dose 5 mg/kg, route intravenous; conditions: in vivo, read-out: Vdss
Outline: (§3)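 Rats in two groups of three: 5 mg/kg iv in EDPW (10% EtOH, 10% DMA, 30% PG, 50% water) or 10 mg/kg oral in aqueous 0.5% CMC/0.25% Tween 20. Carotid arterial cannula blood sampled up to 24 h. Plasma levels by LC/MS/MS (LLOQ 1.00 ng/mL); noncompartmental analysis.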

Salmonella typhimurium [4] = experiment: Mutagenicity in Salmonella Typhimurium at 100 uM by AMES test; format: toxicity, organism-based; conditions: salmonella enterica subsp. enterica serovar typhimurium
[5] = Mutagenicity in micronucleus at 500 uM by in vitro assay; format: ADME
Cytochrome P450 2C19 = Cytochrome P450 2C19 (Homo sapiens, UniProt P33261); experiment: Inhibition of human recombinant CYP2C19 by mass spectrophotometry; format: ADME; outline: as §1
Mus musculus = experiment: Antifibrotic activity in C57BL/6 mouse pulmonary fibrosis curative model assessed as reduction in bleomycin-induced collagen deposition at 10 mg/kg, po qd administered 10 days post challenge […] measured on day 25 by SIRCOL assay; format: functional
Outline: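 Male C57BL/6 mice (9–10 weeks) under ketamine/xylazine given 0.0125 U bleomycin intratracheally in 40 µL saline. Daily oral dosing at 10 mL/kg in 3% DMSO then aqueous 0.5% CMC/0.25% Tween 20. Whole-lung collagen by Sircol dye binding (0.5 M acetic acid extraction overnight, 540 nm, rat-tail collagen standard), µg per lung.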

Cytochrome P450 1A2 = biological target: T1, Cytochrome P450 1A2 (Homo sapiens, UniProt P05177); experiment: Inhibition of human recombinant CYP1A2 assessed as inhibition of fluorescent metabolite formation; format: ADME; outline: as §1
T1 sequence (P05177 whole entry): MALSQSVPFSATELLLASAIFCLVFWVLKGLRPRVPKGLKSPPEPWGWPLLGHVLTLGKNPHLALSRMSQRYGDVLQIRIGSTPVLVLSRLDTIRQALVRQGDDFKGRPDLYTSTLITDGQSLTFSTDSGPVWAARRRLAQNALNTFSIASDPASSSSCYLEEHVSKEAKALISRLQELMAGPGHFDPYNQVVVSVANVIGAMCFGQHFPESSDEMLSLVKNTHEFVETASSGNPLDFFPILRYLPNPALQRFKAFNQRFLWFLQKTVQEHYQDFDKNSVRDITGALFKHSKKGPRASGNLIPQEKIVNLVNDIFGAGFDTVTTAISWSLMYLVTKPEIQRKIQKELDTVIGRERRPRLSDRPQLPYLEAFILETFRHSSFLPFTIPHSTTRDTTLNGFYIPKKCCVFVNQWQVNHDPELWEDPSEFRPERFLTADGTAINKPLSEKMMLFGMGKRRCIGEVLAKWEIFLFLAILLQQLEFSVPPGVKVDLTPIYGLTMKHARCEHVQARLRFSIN

NADPH oxidase 5 = biological target: T2, NADPH oxidase 5 (Homo sapiens, UniProt Q96PH1); experiment: Antagonist activity at human NOX5 assessed as inhibition of ROS production after 20 mins by cell-free amplex red assay; format: functional; outline: as §2
T2 sequence (Q96PH1 whole entry): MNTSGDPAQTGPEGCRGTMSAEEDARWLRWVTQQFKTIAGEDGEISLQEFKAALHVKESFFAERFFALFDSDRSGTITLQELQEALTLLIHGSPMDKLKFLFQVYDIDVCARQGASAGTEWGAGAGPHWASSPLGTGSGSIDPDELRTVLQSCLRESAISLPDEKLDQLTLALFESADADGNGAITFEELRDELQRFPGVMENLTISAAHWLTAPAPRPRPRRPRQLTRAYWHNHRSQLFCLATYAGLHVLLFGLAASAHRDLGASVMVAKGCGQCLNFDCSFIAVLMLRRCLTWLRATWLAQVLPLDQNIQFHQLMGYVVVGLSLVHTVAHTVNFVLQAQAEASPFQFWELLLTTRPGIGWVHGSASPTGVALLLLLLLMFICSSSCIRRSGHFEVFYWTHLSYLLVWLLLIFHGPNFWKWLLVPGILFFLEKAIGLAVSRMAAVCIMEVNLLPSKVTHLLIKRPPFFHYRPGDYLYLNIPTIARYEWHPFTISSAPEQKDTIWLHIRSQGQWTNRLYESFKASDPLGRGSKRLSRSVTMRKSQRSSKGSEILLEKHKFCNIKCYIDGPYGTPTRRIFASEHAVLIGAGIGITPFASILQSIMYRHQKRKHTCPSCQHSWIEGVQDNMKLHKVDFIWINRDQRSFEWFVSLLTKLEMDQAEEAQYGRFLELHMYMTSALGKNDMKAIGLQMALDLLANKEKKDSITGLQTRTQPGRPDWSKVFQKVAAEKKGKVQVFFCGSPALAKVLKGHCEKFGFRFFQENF

Salmonella typhimurium [6] = experiment: Genotoxicity in Salmonella Typhimurium at 100 uM by AMES test; format: toxicity, organism-based; conditions: salmonella enterica subsp. enterica serovar typhimurium
hERG = hERG (Homo sapiens, UniProt Q12809); experiment: Inhibition of hERG at 1 uM by patch clamp assay; format: toxicity
[7] = Oral bioavailability in Sprague-Dawley rat at 10 mg/kg; format: ADME, organism-based; conditions: in vivo; outline: as §3
[8] = Half life in Sprague-Dawley rat at 5 mg/kg, iv; format: ADME, organism-based; parameters: dose 5 mg/kg, route intravenous; conditions: in vivo; outline: as §3
Cytochrome P450 2C9 = Cytochrome P450 2C9 (Homo sapiens, UniProt P11712); experiment: Inhibition of human recombinant CYP2C9 by mass spectrophotometry; format: ADME; outline: as §1
[9] = Clearance in Sprague-Dawley rat at 5 mg/kg, iv; format: ADME, organism-based; parameters: dose 5 mg/kg, route intravenous; conditions: in vivo; outline: as §3
Cytochrome P450 3A4 = Cytochrome P450 3A4 (Homo sapiens, UniProt P08684); experiment: Inhibition of human recombinant CYP3A4 by mass spectrophotometry; format: ADME; outline: as §1
Chain of Cytochrome P450 3A4 (P08684 whole entry): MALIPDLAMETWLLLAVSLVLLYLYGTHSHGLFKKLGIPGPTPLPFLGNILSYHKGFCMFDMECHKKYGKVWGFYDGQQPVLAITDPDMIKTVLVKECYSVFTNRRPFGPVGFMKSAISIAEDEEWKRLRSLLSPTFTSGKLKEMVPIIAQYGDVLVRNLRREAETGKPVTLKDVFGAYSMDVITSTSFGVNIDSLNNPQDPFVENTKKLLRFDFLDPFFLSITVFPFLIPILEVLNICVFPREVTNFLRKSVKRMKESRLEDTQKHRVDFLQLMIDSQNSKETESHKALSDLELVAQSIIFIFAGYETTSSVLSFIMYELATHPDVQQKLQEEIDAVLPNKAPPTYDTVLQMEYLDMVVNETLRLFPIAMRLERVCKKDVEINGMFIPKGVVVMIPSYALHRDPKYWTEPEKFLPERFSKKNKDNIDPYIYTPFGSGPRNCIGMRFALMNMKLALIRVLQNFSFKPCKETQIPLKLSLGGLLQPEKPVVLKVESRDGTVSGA

Chain of Xanthine dehydrogenase/oxidase (P47989 whole entry): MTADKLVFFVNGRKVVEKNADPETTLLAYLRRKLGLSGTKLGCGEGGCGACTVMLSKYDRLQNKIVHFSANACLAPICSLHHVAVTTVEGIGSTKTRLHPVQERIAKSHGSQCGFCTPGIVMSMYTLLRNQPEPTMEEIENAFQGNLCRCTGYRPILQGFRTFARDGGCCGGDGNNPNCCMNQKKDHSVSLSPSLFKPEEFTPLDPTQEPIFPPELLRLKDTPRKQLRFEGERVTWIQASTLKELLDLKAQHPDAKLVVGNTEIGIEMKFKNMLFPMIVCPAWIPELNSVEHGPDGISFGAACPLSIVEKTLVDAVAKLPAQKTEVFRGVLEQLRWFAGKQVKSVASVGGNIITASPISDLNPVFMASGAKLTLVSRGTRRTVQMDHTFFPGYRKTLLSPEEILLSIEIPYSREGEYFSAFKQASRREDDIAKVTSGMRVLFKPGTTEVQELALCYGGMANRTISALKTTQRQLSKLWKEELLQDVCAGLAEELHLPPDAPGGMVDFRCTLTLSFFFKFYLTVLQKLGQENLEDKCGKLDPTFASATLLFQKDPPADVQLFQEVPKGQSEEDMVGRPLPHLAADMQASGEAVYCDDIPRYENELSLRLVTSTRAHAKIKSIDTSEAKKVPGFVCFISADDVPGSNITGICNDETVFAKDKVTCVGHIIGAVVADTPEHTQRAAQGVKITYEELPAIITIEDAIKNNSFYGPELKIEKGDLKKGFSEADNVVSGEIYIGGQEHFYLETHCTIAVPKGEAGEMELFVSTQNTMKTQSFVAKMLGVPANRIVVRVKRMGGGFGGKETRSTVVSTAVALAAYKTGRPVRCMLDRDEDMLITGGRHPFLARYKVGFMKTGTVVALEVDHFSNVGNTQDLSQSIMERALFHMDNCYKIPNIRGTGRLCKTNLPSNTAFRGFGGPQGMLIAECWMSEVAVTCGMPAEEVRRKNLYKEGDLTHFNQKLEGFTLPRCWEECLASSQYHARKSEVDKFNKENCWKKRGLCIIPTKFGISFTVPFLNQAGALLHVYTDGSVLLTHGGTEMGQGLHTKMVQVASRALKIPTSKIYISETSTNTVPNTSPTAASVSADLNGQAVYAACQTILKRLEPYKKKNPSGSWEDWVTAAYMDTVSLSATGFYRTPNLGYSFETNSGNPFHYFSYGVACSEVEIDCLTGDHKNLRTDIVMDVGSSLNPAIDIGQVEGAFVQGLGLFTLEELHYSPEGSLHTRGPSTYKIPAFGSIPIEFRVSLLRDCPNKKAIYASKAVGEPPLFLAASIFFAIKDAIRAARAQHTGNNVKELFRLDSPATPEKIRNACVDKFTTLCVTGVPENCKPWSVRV
Chain of Cytochrome P450 2D6 (P10635 whole entry, canonical isoform): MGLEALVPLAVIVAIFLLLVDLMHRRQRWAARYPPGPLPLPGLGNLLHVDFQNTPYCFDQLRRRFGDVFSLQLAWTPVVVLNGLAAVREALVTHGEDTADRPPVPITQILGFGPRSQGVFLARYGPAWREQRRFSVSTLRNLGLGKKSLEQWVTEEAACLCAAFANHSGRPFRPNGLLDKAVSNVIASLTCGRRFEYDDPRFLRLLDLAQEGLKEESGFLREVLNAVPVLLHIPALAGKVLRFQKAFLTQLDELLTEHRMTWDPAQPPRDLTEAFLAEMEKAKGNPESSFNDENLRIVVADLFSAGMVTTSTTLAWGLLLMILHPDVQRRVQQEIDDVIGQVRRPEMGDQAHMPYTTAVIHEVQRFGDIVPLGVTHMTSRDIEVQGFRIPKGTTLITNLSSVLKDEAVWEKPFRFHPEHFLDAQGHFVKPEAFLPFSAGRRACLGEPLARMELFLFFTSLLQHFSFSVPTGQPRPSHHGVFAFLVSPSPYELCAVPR
Chain of Cytochrome P450 2C19 (P33261 whole entry): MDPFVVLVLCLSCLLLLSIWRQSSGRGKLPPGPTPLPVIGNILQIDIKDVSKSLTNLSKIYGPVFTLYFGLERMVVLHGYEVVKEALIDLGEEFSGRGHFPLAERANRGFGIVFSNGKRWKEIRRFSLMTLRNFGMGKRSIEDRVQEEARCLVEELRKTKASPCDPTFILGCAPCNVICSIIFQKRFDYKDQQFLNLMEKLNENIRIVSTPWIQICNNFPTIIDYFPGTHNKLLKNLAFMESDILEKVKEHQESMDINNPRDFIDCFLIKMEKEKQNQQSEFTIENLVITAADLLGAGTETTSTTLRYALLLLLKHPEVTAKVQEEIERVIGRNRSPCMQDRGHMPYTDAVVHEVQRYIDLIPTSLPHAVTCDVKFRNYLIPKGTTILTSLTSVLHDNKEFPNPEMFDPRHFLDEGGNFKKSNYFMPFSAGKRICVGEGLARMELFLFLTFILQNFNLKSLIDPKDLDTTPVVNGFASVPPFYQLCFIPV
Chain of Cytochrome P450 2C9 (P11712 whole entry): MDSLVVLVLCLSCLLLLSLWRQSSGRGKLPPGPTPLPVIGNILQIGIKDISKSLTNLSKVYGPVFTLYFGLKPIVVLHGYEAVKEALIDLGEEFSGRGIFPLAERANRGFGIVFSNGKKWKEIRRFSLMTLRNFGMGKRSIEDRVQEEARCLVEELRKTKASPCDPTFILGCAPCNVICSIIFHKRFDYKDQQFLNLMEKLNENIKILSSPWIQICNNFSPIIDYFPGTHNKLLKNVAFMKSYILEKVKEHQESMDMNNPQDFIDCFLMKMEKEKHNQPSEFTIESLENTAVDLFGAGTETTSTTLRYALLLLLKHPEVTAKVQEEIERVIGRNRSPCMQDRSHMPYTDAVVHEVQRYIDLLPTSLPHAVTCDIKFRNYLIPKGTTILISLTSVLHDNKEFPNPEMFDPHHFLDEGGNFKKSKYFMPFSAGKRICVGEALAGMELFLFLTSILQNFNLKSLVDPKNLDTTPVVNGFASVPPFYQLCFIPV
Chain of hERG (Q12809 whole entry): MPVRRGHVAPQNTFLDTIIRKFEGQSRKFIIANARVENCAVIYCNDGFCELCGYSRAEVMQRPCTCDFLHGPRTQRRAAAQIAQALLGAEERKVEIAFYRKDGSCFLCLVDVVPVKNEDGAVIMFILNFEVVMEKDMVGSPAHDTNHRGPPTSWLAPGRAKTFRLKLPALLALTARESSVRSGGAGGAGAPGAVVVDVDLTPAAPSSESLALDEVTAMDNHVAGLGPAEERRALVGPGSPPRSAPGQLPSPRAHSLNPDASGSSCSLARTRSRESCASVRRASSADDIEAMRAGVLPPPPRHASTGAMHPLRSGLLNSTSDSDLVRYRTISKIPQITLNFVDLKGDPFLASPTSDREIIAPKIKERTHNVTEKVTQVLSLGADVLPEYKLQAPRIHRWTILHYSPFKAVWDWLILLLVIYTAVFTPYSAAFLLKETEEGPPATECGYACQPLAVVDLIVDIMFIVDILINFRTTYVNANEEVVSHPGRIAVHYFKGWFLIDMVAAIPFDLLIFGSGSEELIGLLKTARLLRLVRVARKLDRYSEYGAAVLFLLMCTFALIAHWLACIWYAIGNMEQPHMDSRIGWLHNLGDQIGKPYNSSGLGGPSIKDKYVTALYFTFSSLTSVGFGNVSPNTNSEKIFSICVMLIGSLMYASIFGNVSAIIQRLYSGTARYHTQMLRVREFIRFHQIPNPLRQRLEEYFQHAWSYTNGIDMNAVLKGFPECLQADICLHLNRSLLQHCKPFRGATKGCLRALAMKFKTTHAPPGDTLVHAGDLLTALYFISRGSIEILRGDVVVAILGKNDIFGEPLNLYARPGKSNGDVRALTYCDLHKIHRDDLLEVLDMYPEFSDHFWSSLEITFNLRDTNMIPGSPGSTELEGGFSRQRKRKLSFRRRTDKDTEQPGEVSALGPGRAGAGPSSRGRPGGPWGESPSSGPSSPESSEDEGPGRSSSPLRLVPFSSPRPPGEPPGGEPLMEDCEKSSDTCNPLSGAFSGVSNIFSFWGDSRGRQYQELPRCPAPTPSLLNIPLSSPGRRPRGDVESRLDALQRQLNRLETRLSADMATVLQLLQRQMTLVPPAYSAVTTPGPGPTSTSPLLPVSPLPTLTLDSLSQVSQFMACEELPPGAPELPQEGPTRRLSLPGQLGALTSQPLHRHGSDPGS

Row | IC50 (Cytochrome P450 2D6) | Ki [1] | microsomal CLint at 0.5 µM [2] | Vd [3] | IC50 (Cytochrome P450 2C19) | IC50 (Cytochrome P450 1A2) | Ki (NADPH oxidase 5) | bioavailability [7] | half-life [8] | IC50 (Cytochrome P450 2C9) | clearance [9] | IC50 (Cytochrome P450 3A4) | Structure (SMILES) | Activity (Salmonella typhimurium [4]) | Activity [5] | inhibition in vivo at 10 mg/kg (Mus musculus) | Activity (Salmonella typhimurium [6]) | inhibition at 1 µM (hERG)
1 | > 25 µM | > 30 µM | 35 µL/min/mg | 0.28 L/kg | > 25 µM | > 25 µM | 0.414 µM | 53% | 2.71 h | > 25 µM | 2.17 mL/min/kg | > 25 µM | Cl.O=c1c2c3n(c(=O)cc2[nH]n1-c1ccccc1Cl)CCCN(Cc1ccccc1)C3 | Non-toxic | Non-toxic | 64% | Non-toxic | 8.7%
2 | – | – | 13.9 µL/min/mg | 0.47 L/kg | – | – | 0.543 µM | 42% | 5.62 h | – | 7.67 mL/min/kg | – | Cl.O=c1c2c3n(c(=O)cc2[nH]n1-c1ccccc1Cl)CCCN(Cc1ccccn1)C3 | – | – | – | – | –
